Source: ChEMBL document CHEMBL4699587, “Pyridine-4(1H)-one Alkaloids from Waltheria indica as Antitrypanosomatid Agents” (J Nat Prod, 2020)

Legend:
[1] = tested on: L6; experiment: Cytotoxicity against rat L6 cells assessed as reduction in cell viability after 70 hrs by resazurin dye based inverted microscopic analysis; details: L6, 70 h
[2] = tested on: Trypanosoma cruzi; experiment: Growth inhibition of amastigote form of Trypanosoma cruzi Tulahuen C2C4 expressing LacZ infected in rat L6 cells assessed as reduction in parasitic growth incubated for 96 hra by CPRG/Nonidet reagent based inverted microscopic analysis; format: functional, organism-based
Outline: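 Intracellular amastigotes of T. cruzi Tulahuen C4 strain were tested in vitro for growth inhibition. IC50 values are in µM, given as the mean of two independent assays or the mean of three independent assays ± SD.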

[3] = Selectivity index, ratio of IC50 for cytotoxicity against rat L6 cells to IC50 for growth inhibition of amastigote form of Trypanosoma cruzi Tulahuen C2C4 expressing LacZ infected in rat L6 cells; format: toxicity, cell-based; details: read-out: Ratio IC50
Outline: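 Selectivity index is calculated as the IC50 for cytotoxicity in uninfected rat skeletal L6 host cells divided by the IC50 against T. cruzi (Tulahuen C4) amastigotes. Both IC50 values are in µM.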

SMILES | IC50 [2] | IC50 [1] | selectivity ratio [3]
CCCCCCCC[C@H]1CC[C@@H](O)c2[nH]c(C)c(OC)c(=O)c21 | 6.5 µM | 26.2 µM | 4
COc1c(C)[nH]c2ccc3c(c2c1=O)[C@@H]1CC[C@H](O)[C@@]3(c2ccccc2)O1 | > 20 µM | > 22 µM | > 1
COc1ccccc1[C@@]12CC[C@@H](OC1)c1c2ccc2[nH]c(C)c(OC)c(=O)c12 | 19 µM | > 26 µM | > 1
CCCCCCCCc1cccc2[nH]c(C)c(OC)c(=O)c12 | 10 µM | 15 µM | 1.5
COc1ccccc1[C@]12CC[C@H](O[C@@H]1OC)c1c2ccc2[nH]c(C)c(OC)c(=O)c12 | 18.7 µM | > 24 µM | > 1
COc1c(C)n(OC)c2c(c1=O)[C@@H](CCCC[C@H](O)c1ccccc1)CCC2 | 7.5 µM | > 26 µM | > 3.5
COc1ccc(OC)c([C@@]2(O)c3ccc4[nH]c(C)c(OC)c(=O)c4c3[C@@H]3CC[C@H]2O3)c1 | 14.7 µM | > 25 µM | > 1
COc1c(CO)[nH]c2ccc3c(c2c1=O)[C@@H]1CCC[C@@]3(c2ccccc2)O1 | 14.7 µM | > 22 µM | > 1.5
COc1cc(OC)cc(C2=CCCCc3c2ccc2[nH]c(C)c(OC)c(=O)c32)c1 | 13.1 µM | > 25 µM | > 1.5
CCCCCCCCCCCCc1cc(=O)c(OC)c(C)[nH]1 | 5 µM | > 32 µM | > 6
O=C(Cn1ccnc1[N+](=O)[O-])NCc1ccccc1 [BENZNIDAZOLE] | 2.9 µM | > 345 µM | > 119

Second part, led by results:

IC50 [2] | SMILES | IC50 [1] | selectivity ratio [3]
0.1 µM | COc1c(C)[nH]c2c(c1=O)[C@@H](CCCCCc1ccccc1)CC[C@H]2OC | 1.8 µM | 13.8
2.1 µM | COc1c(C)[nH]c(CCCCCCCCCc2ccccc2)cc1=O | > 29 µM | > 13
1.3 µM | COc1c(C)[nH]c2c(c1=O)[C@@H](CCCCCc1ccccc1)CCC2 | 6.5 µM | 5
2.1 µM | COc1c(C)[nH]c2c(OC)ccc(CCCCCc3ccccc3)c2c1=O | > 26 µM | > 12.5
7 µM | COc1c(CO)[nH]c2c(c1=O)[C@H](CCCCCc1ccccc1)CCC2 | > 28 µM | > 4
12.9 µM | COc1cc(CCCCCc2ccccc2)c2c(=O)c(OC)c(C)[nH]c2c1OC | > 23 µM | > 1.5
0.5 µM | COc1c(C)[nH]c2c(c1=O)[C@@H](CCCCCc1ccccc1)CCC2=O | 12 µM | 24.5
3.9 µM | COc1c(CO)n(OC)c2c(c1=O)[C@H](CCCCCc1ccccc1)CCC2 | > 26 µM | > 6
0.8 µM | COc1c(C)[nH]c2c(c1=O)[C@@H](CCCCCc1ccccc1)CC[C@H]2O | > 28 µM | > 33
